Test [1] deals with T1, Serine/threonine-protein kinase DCLK2 (Homo sapiens) (UniProt Q8N568).
T1 sequence (whole entry): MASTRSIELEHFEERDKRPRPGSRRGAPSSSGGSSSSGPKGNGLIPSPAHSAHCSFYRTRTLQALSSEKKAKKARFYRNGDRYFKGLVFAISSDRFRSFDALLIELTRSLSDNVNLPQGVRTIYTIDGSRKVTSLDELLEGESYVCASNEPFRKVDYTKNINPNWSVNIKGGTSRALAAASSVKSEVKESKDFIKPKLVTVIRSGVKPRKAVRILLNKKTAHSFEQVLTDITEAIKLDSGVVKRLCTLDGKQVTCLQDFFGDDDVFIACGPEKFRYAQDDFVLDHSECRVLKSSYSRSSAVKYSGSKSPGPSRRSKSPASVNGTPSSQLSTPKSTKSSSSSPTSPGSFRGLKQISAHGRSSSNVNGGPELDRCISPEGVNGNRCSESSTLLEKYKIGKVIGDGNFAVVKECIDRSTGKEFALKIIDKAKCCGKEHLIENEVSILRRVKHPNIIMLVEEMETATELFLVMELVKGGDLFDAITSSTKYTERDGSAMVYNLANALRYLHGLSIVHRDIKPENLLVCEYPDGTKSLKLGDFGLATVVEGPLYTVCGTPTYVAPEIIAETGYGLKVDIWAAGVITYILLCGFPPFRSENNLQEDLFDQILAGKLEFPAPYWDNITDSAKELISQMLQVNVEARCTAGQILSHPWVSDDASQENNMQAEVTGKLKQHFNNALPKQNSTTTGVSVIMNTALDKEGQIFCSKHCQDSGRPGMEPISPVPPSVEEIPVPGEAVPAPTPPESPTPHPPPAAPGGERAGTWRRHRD
As to the kind of experiment: Inhibition of DCAMKL2 at 1 uM in presence of 100 uM ATP by Select Screen kinase assay relative to untreated control. Put shortly: (§1)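 Single-point screen at 1 μM against a panel of 220 purified kinases, run by Invitrogen staff as a SelectScreen profiling service. Read-out is percent inhibition of kinase activity.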

The target of test [2] is RAF proto-oncogene serine/threonine-protein kinase (Homo sapiens) (UniProt P04049). As to the kind of experiment: Inhibition of RAF1 at 1 uM in presence of 100 uM ATP by Select Screen kinase assay relative to untreated control. Put shortly:
(§2)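 Commercial SelectScreen profiling panel of 220 purified kinases. Each kinase was tested at a single inhibitor concentration of 1 μM, and activity was expressed as percent inhibition.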

Test [3] deals with RAC-alpha serine/threonine-protein kinase (Homo sapiens, UniProt P31749). As to the kind of experiment: Inhibition of AKT1 at 1 uM in presence of 10 uM ATP by Select Screen kinase assay relative to untreated control. Put shortly: as §1
Chain of RAC-alpha serine/threonine-protein kinase (P31749 whole entry): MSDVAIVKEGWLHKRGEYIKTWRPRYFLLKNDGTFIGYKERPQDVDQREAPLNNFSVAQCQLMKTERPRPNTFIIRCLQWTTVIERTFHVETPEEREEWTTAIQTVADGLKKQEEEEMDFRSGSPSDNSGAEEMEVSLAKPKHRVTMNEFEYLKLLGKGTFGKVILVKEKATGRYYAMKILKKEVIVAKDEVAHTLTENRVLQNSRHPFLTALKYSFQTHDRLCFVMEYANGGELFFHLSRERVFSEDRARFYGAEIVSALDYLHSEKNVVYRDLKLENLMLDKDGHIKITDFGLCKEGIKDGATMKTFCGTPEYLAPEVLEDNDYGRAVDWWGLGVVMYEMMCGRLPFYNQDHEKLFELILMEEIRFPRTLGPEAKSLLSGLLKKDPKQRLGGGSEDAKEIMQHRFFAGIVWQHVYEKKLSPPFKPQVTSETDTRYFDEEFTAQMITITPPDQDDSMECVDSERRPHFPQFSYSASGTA
Test [4] concerns the target Tyrosine-protein kinase Lyn (Homo sapiens) (UniProt P07948). The experiment in a line: Inhibition of LYN B at 1 uM in presence of 10 uM ATP by Select Screen kinase assay relative to untreated control. The essentials: (§3)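 Single-concentration profiling at 1 μM against a panel of 220 purified kinases, run as an outsourced SelectScreen kinase profiling service. Activity is expressed as percent inhibition.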

For test [5], the target named is Homeodomain-interacting protein kinase 1 (Homo sapiens) (UniProt Q86Z02). As to the kind of experiment: Inhibition of HIPK1 at 1 uM in presence of 10 uM ATP by Select Screen kinase assay relative to untreated control. The essentials:
as §3

In test [6] the target is Dual specificity mitogen-activated protein kinase kinase 1 (Homo sapiens) (UniProt Q02750). The experiment in a line: Inhibition of MAP2K1 at 1 uM in presence of 100 uM ATP by Select Screen kinase assay relative to untreated control. Put shortly:
as §3

In test [7] the target is Tyrosine-protein kinase Lyn (Homo sapiens) (UniProt P07948). The experiment in a line: Inhibition of LYN A at 1 uM in presence of 10 uM ATP by Select Screen kinase assay relative to untreated control. The essentials: as §3
Chain of Tyrosine-protein kinase Lyn (Homo sapiens) (P07948 2-512 limits assumed): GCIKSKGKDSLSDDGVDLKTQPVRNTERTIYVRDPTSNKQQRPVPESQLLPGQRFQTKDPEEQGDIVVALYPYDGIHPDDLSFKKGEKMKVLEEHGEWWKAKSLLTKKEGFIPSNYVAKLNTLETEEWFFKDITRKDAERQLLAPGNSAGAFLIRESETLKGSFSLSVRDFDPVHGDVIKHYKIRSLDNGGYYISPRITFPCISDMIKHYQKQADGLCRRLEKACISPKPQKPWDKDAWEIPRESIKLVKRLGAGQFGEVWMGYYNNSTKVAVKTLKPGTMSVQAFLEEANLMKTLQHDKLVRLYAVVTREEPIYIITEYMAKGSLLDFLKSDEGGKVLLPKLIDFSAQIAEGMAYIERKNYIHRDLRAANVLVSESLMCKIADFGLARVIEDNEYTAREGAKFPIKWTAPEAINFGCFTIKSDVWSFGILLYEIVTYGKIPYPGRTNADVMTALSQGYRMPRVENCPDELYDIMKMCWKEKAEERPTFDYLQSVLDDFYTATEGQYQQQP
Test [8] has as its target T2, Serine/threonine-protein kinase Sgk3 (Homo sapiens) (UniProt Q96BR1).
T2 sequence (whole entry): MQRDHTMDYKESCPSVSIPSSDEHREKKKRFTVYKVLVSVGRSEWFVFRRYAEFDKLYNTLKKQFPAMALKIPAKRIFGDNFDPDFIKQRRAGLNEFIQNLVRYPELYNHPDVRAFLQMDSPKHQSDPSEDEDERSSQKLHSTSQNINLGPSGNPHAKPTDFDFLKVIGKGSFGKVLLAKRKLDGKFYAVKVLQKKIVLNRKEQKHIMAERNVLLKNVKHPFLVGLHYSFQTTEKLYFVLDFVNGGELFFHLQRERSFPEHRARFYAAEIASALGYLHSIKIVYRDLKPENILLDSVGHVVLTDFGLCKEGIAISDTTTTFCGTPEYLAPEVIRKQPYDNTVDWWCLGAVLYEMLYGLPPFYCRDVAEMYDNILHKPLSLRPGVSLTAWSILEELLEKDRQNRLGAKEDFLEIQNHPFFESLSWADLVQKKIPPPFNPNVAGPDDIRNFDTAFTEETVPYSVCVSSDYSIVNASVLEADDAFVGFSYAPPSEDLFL
As to the kind of experiment: Inhibition of SGKL at 1 uM in presence of 10 uM ATP by Select Screen kinase assay relative to untreated control. The essentials:
as §2

The target in test [9] is Tyrosine-protein kinase CSK (Homo sapiens) (UniProt P41240). As to the kind of experiment: Inhibition of CSK at 1 uM in presence of 10 uM ATP by Select Screen kinase assay relative to untreated control. The essentials: as §1
Test [10] concerns the target T3, Activin receptor type-1B (Homo sapiens) (UniProt P36896).
T3 sequence (whole entry): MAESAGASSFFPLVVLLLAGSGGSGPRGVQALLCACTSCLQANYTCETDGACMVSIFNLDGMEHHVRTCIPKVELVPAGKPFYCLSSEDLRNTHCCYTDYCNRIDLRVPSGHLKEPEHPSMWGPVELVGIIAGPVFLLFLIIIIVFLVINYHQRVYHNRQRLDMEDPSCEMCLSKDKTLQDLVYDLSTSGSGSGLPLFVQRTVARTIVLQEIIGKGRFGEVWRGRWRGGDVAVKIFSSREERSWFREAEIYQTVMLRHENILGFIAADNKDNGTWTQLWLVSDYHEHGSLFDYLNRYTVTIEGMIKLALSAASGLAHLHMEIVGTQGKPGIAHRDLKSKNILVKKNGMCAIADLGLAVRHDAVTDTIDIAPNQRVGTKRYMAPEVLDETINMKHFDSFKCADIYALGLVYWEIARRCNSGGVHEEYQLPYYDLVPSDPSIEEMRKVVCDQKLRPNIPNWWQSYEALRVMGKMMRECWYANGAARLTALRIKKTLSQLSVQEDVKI
The experiment in a line: Inhibition of ACVR1B at 1 uM in presence of 10 uM ATP by Select Screen kinase assay relative to untreated control. The essentials:
as §1

In test [11] the target is Insulin-like growth factor 1 receptor (Homo sapiens) (UniProt P08069). As to the kind of experiment: Inhibition of IGF1R at 1 uM in presence of 10 uM ATP by Select Screen kinase assay relative to untreated control. Put shortly:
as §3

In test [12] the target is Serine/threonine-protein kinase Nek7 (Homo sapiens) (UniProt Q8TDX7). The experiment in a line: Inhibition of NEK7 at 1 uM in presence of 100 uM ATP by Select Screen kinase assay relative to untreated control. Put shortly: as §2
Test [13] has as its target Myosin light chain kinase 2, skeletal/cardiac muscle (Homo sapiens) (UniProt Q9H1R3). The experiment in a line: Inhibition of MYLK2 at 1 uM in presence of 100 uM ATP by Select Screen kinase assay relative to untreated control. The essentials: as §3

The results in this text go back to ChEMBL document CHEMBL1250448, “Inhibitor hijacking of Akt activation” (Nat Chem Biol, 2009).

In general, inhibition refers to the relative decrease from the control value, in per cent.

Chain of Homeodomain-interacting protein kinase 1 (Homo sapiens) (Q86Z02 whole entry, looked up): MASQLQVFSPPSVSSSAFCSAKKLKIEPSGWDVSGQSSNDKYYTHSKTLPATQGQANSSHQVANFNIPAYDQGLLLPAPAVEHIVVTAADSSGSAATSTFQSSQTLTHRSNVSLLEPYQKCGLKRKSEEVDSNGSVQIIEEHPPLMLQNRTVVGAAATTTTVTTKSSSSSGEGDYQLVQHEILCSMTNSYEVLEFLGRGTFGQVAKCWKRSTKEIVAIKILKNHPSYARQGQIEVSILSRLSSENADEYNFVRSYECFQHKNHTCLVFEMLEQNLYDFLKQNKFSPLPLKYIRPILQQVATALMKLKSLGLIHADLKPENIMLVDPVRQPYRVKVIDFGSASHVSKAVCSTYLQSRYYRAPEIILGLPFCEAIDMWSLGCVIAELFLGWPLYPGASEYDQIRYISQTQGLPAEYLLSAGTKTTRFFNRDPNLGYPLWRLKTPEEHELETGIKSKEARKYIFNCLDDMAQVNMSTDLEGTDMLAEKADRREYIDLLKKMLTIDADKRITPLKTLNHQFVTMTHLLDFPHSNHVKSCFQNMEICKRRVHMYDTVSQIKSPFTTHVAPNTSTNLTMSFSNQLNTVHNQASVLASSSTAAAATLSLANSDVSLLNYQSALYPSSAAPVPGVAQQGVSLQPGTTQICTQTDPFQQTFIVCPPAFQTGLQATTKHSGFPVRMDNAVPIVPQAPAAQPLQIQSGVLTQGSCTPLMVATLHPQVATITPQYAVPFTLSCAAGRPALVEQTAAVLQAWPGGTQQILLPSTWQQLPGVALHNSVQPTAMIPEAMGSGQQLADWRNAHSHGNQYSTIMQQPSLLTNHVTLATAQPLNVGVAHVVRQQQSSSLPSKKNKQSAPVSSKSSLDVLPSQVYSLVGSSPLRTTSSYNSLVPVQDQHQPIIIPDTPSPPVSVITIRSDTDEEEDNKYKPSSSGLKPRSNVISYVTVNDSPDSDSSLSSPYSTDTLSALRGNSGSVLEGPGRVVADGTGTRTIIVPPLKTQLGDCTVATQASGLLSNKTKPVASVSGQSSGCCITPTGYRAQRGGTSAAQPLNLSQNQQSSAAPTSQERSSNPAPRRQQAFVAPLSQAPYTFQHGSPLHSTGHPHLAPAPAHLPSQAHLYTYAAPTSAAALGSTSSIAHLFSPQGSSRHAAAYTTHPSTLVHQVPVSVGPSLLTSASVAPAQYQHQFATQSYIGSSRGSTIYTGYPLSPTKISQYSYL
Chain of Myosin light chain kinase 2, skeletal/cardiac muscle (Homo sapiens) (Q9H1R3 whole entry): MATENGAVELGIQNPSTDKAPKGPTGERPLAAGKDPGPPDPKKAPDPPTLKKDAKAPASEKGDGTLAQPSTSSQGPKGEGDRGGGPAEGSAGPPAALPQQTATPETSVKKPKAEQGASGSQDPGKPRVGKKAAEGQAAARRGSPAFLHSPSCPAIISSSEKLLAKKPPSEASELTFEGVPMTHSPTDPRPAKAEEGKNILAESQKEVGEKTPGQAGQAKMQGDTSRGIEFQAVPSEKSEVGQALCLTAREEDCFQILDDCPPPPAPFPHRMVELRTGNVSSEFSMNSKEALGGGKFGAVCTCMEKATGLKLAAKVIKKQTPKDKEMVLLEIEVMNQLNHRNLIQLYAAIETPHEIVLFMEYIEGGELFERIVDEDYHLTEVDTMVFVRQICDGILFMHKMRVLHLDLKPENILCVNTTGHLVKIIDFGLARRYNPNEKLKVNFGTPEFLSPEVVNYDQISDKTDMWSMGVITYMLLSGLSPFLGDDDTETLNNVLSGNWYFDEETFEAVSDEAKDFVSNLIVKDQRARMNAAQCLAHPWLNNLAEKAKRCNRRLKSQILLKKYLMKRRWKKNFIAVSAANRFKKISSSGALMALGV
Chain of Insulin-like growth factor 1 receptor (Homo sapiens) (P08069 31-736 limits assumed): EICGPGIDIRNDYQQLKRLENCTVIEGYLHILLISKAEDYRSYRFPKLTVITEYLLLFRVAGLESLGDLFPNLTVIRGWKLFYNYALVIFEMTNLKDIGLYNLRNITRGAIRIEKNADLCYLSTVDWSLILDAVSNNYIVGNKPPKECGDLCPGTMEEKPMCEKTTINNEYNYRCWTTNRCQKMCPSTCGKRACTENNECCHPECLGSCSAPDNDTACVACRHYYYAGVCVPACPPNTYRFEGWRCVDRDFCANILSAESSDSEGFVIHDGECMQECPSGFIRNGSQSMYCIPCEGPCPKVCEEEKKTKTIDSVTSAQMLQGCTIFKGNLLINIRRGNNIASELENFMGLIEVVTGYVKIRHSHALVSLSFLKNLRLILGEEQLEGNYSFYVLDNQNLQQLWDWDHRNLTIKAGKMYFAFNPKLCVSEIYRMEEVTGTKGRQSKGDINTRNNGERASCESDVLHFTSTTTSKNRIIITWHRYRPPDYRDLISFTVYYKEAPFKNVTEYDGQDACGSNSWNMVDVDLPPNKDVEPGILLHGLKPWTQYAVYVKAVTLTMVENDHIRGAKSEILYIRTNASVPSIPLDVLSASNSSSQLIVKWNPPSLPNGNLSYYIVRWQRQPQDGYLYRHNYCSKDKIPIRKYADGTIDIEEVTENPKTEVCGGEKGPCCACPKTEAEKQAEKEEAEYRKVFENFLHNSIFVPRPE
Chain of Insulin-like growth factor 1 receptor (Homo sapiens) (P08069 741-1367 limits assumed): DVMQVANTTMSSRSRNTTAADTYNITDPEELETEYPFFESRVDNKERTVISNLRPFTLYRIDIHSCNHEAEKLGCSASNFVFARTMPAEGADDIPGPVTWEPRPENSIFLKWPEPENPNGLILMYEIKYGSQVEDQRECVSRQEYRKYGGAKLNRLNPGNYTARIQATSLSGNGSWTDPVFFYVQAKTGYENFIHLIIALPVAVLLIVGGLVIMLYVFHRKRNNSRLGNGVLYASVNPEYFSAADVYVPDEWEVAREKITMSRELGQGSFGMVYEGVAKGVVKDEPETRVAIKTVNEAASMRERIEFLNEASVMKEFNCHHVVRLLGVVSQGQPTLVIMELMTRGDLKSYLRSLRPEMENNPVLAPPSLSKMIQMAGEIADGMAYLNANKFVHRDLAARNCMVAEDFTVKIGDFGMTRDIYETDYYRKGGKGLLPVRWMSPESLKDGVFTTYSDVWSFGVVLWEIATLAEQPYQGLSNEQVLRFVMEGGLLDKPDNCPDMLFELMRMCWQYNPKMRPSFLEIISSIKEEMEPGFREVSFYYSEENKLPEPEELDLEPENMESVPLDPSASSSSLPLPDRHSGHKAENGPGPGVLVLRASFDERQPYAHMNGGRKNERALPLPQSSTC
Chain of RAF proto-oncogene serine/threonine-protein kinase (Homo sapiens) (P04049 whole entry): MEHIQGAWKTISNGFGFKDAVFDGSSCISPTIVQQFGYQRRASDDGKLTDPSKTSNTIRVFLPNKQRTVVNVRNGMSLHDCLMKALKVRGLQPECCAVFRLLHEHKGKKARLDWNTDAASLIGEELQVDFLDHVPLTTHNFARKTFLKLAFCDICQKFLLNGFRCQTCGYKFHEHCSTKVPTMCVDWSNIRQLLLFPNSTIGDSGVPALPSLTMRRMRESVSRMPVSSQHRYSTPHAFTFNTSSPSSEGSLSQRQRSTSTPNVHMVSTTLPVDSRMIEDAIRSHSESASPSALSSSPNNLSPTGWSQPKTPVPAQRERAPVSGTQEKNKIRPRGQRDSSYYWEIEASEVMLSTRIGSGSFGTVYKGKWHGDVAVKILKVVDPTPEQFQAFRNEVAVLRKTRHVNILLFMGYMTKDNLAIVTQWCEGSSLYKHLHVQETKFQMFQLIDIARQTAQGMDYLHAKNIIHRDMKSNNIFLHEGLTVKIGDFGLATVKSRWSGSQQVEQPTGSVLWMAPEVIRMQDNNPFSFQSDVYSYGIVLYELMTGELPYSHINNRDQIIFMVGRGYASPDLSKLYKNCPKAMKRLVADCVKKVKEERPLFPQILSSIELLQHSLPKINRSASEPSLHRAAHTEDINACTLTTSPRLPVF

For the compound `O=C(NCCCNc1nc(Nc2cccc(NC(=O)N3CCCC3)c2)ncc1I)c1cccs1`, the inhibition in [1] was 10%; in test [2] it was 43%; in test [3], 7%; in test [4], 21%; in test [5], 18%; in test [6] it was 67%. Besides, the inhibition in test [7] turned out to be 27%; in [8], 12%; in test [9], 5%; in test [10] it was 7%; in test [11], 10%; in test [12], 9%. Also, the inhibition in test [13] came out at 25%.
For `COc1ccccc1N1CCN(c2ncnc3[nH]nc(Br)c23)CC1`, the inhibition in [1] turned out to be 6%; in [2], 12%; in [3], 16%; in test [4] it was 10%; in [5] it was 34%; in [6], 12%. The inhibition in test [7] was 13%; in test [8], 17%; in test [9] it was 3%; in test [10] it was -2%; in [11], 10%; in test [12] it was 13%. For the same compound, the inhibition in test [13] came to 12%.
In the case of `Cc1n[nH]c2ccc(-c3cncc(OC[C@@H](N)Cc4c[nH]c5ccccc45)c3)cc12`, the inhibition stood at 11% in test [1]; 81% in test [2]; 100% in [3]; 7% in test [4]; 68% in [5]; 42% in test [6]. Moreover, the inhibition in [7] was 8%; in test [8], 78%; in test [9], -1%; in test [10], 0%; in [11] it was 5%; in test [12] it was 1%. In test [13], the inhibition stood at 22%.
